Laboratory results taken from paper PMC4493932 (MedChemComm, 2013).
Like-named read-outs stand apart in the source and are kept apart here. Marks after values point to notes of the source that are not given here.

What was measured:
human (h) P2Y6R = human (h) P2Y6R (Homo sapiens, UniProt Q15077); assay: PLC activation in 1321N1 human astrocytoma cells stably expressing the hP2Y6R; format: cell-based
In short: (§1)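 Agonist-induced phospholipase C activation in 1321N1 human astrocytoma cells stably expressing recombinant human P2Y6, P2Y2 or P2Y4 receptor. EC50 values are given as mean ± SEM. Efficacy is expressed as percent of the maximal activation by a full agonist at 10 μM. Subtype selectivity is taken as the ratio of EC50 values.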

[1] = target: P2Y6R-expressing 1321N1 astrocytoma cells (Homo sapiens, UniProt Q15077); assay: Fluorescence/confocal microscopy of P2Y6R-expressing 1321N1 astrocytoma cells; format: cell-based; settings: for Inhibition of fluorescent labeling by 16 (micrographs): 500 nM, 30 min preincubation at 37 °C, 16 500 nM, 60 min
P2Y6R-expressing 1321N1 astrocytoma cells, sequence (Q15077 whole entry): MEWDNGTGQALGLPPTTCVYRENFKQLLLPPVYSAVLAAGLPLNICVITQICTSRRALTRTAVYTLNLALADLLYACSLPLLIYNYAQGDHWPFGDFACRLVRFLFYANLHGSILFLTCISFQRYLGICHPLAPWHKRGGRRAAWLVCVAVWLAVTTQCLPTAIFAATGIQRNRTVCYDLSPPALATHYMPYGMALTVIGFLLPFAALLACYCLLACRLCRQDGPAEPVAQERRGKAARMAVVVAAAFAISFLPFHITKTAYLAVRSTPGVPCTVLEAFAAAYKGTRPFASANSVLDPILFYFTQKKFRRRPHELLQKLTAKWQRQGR
In short: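 Stably P2Y6R-expressing 1321N1 astrocytoma cells were exposed to an Alexa Fluor 488-conjugated nucleotide agonist (500 nM, 60 min, 37 °C), with or without a known P2Y6R agonist or a diisothiocyanate antagonist. Green fluorescence was imaged on a fluorescence microscope (excitation 495 nm, emission 519 nm).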

[2] = target: P2Y6R expressed on 1321N1 astrocytoma cells (Homo sapiens, UniProt Q15077); assay: Flow cytometry; format: cell-based; settings: for Inhibition of fluorescent binding of 16 to 1321N1-P2Y6R cells: 30 min pre-incubation, then 16 for 2 min, FCM
P2Y6R expressed on 1321N1 astrocytoma cells, sequence (Q15077 whole entry): as above
In short: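 1321N1 human astrocytoma cells stably expressing human P2Y6R were pre-incubated 30 min with known P2Y6R ligands. Cells were then exposed for 2 min to an Alexa Fluor 488-conjugated nucleotide agonist, and labeling was read by flow cytometry. Fluorescence was converted to MESF. Nonspecific binding was defined with 100 μM UDP, and autofluorescence came from receptor-expressing cells without probe.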

P2Y6R = settings: cited from earlier work; for EC50: read-out: P2Y6R agonist EC50
hP2Y4R = hP2Y4R (Homo sapiens, UniProt P51582); assay: PLC activation in 1321N1 cells stably expressing the hP2Y4R; format: cell-based; settings: percent of maximal activation by full agonist at 10 μM
hP2Y4R, sequence (P51582 whole entry): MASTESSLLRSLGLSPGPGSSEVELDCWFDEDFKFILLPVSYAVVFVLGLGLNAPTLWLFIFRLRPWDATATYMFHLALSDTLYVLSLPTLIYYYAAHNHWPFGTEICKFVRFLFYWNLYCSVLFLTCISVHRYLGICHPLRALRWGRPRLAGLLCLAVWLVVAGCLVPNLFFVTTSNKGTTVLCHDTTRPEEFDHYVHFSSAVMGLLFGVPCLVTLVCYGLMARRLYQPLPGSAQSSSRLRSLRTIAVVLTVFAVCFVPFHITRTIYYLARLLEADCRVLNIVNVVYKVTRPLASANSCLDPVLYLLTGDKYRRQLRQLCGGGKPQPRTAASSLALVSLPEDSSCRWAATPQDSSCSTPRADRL
In short: as §1

hP2Y1R = hP2Y1R (Homo sapiens, UniProt P47900); assay: Labeling of 1321N1 cells expressing the hP2Y1R; format: cell-based; settings: data not shown
hP2Y1R, sequence (P47900 whole entry): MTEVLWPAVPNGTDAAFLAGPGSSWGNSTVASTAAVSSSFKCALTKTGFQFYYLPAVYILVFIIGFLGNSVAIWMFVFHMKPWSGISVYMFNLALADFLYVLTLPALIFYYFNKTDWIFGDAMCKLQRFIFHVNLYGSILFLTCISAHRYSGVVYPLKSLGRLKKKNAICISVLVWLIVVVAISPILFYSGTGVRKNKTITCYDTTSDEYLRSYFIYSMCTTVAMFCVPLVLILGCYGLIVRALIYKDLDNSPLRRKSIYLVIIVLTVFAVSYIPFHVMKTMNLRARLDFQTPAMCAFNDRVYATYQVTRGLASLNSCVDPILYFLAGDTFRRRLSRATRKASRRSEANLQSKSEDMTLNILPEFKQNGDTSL

[3] = tested on: 1321N1 astrocytoma cells not expressing a P2YR; assay: Fluorescence microscopy of 1321N1 astrocytoma cells not expressing a P2YR; format: cell-based, human; settings: incubated with 16
In short: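 Confocal microscopy of 1321N1 astrocytoma cells incubated with the fluorescent test compound at 2 μM (figure panels give 1 μM) for 60 min at 37 °C. Cell-associated fluorescence was compared with receptor-expressing cells and with cells without the probe.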

hP2Y2R = hP2Y2R (Homo sapiens, UniProt P41231); assay: PLC activation in 1321N1 cells stably expressing the hP2Y2R; format: cell-based; settings: for EC50: read-out: Potency, EC50, P2Y2, 1321N1 astrocytoma cells expressing recombinant hP2Y2, mean ± SEM, NE = no effect
hP2Y2R, sequence (P41231 whole entry): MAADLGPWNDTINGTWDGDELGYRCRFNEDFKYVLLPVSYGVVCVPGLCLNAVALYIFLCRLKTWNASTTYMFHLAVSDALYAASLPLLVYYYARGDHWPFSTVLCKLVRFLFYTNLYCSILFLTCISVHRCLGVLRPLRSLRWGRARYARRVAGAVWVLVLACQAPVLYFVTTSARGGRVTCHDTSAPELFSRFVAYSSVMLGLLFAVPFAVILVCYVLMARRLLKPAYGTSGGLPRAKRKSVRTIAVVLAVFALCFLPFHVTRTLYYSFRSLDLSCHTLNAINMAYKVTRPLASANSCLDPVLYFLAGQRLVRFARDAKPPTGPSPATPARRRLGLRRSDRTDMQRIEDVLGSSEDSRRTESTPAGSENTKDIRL
In short: as §1

[4] = tested on: control 1321N1 astrocytoma cells; assay: FCM labeling of control 1321N1 astrocytoma cells; format: cell-based, human; settings: 60 min incubation
In short: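 Whole-cell flow cytometry labelling with the Alexa Fluor 488-tagged test compound, 400 nM. Autofluorescence came from cells without the probe. Nonspecific binding was taken in the presence of 100 μM UDP, and specific binding is total minus nonspecific. Fluorescence was converted to molecules of equivalent soluble fluorochrome (MESF). Histograms are from one of three independent experiments.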

hP2Y14R = target: T1, hP2Y14R (Homo sapiens, UniProt Q15391); format: cell-based; settings: concentrations up to 10 μM; C6 rat glioma cells
T1 sequence (Q15391 1-338): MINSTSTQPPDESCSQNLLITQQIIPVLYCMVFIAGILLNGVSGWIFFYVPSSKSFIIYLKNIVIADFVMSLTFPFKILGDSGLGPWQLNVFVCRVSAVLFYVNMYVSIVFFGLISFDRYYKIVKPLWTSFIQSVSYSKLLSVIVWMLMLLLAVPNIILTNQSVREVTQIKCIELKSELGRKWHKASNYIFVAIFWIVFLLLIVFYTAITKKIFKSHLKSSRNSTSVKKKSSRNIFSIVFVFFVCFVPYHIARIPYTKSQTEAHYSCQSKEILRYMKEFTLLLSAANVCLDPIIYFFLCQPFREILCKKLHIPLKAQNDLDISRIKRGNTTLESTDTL

human (h) P2Y6R, sequence (Q15077 whole entry): as the sequence (Q15077 whole entry) above

O=c1[nH]/c(=N\OCc2cccc(Br)c2)ccn1[C@@H]1O[C@H](COP(=O)(O)OP(=O)(O)O)[C@@H](O)[C@H]1O [Compound 10]
Selectivity toward the P2Y6R in comparison to the P2Y4R (human (h) P2Y6R; ratio of EC50 values): > 260 fold

CO/N=c1/ccn([C@@H]2O[C@H](COP(=O)(O)OP(=O)(O)OP(=O)(O)OC[C@H]3O[C@@H](n4ccc(=O)[nH]c4=O)[C@H](O)[C@@H]3O)[C@@H](O)[C@H]2O)c(=O)[nH]1 [Compound 8, P^1-(Uridine 5′-)-P^4-(N^4-methoxycytidine 5′-) triphosphate]
Inhibition of fluorescent labeling by 16 (micrographs) [1]: inhibit fluorescent labeling | Inhibition of fluorescent binding of 16 to 1321N1-P2Y6R cells ([2]; 0.5 μM): significant reduction of labeling

N^4-(3-(Cy5-NH-(CH2)6-triazole-(CH2)2-C≡C)-benzyloxy)-CDP [Compound 17]
Blockade of cell labeling by 100 μM UDP ([2]; 100 nM to 1 μM): could not be blocked | Dependence of 1321N1 cell labeling on P2Y6R expression ([2]; 100 nM to 1 μM): independent of the expression of the P2Y6R

O=C(Cn1c(=O)ccn([C@@H]2O[C@H](COP(=O)(O)OP(=O)(O)O)[C@@H](O)[C@H]2O)c1=O)c1ccccc1 [Compound 2, 3-phenacyl-UDP]
EC50 (P2Y6R): 0.07 µM

CO/N=c1/ccn([C@@H]2O[C@H](COP(=O)(O)OP(=O)(O)OP(=O)(O)Oc3ccc4ccccc4c3)[C@@H](O)[C@H]2O)c(=O)[nH]1 [Compound 20]
% activation, P2Y4 (hP2Y4R): <50% ^c

(N^4-(3-(AlexaFluor-NH-(CH2)6-triazole-(CH2)2-C≡C)-benzyloxy))-CDP [Compound 16]
Specific labeling of 1321N1 cells expressing the hP2Y1R (hP2Y1R): no specific labeling | Cell-associated fluorescence, localization ([1]; 2 μM, 60 min incubation at 37 °C, confocal microscopy): receptor-dependent and mainly intracellular | Fluorescence of cells not expressing a P2YR [3]: no increase in fluorescence | % activation, P2Y4 (hP2Y4R): <50% ^c | Selectivity toward the P2Y6R in comparison to the P2Y2R (human (h) P2Y6R; ratio of EC50 values): 280 fold | Selectivity toward the P2Y6R in comparison to the P2Y4R (human (h) P2Y6R; ratio of EC50 values): > 1100 fold | EC50 (human (h) P2Y6R; read-out: Potency, EC50, P2Y6, 1321N1 astrocytoma cells expressing recombinant hP2Y6, mean ± SEM): 0.009 ± 0.0019 µM | P2Y6R potency gain over immediate precursor 15 (human (h) P2Y6R; vs 15 lacking the fluorophore): 11 fold | EC50 (hP2Y2R): 2.5 ± 0.66 µM | Specific labeling of control 1321N1 cells [4]: no specific labeling | Activation of the hP2Y14R (hP2Y14R): did not activate

O=c1[nH]/c(=N\OCc2ccc(I)cc2)ccn1[C@@H]1O[C@H](COP(=O)(O)OP(=O)(O)O)[C@@H](O)[C@H]1O [Compound 13]
% activation, P2Y4 (hP2Y4R): <50% ^c | EC50 (hP2Y2R): > 10 µM

C#CCCCOP(=O)(O)OP(=O)(O)OP(=O)(O)OC[C@H]1O[C@@H](n2cc/c(=N/OCc3ccccc3)[nH]c2=O)[C@H](O)[C@@H]1O [Compound 23]
% activation, P2Y4 (hP2Y4R): <50% ^c | Potency, EC50, P2Y6 (human (h) P2Y6R; 1321N1 astrocytoma cells expressing recombinant hP2Y6, mean ± SEM): nearly inactive | EC50 (hP2Y2R): > 10 µM

C#CCCOP(=O)(O)OP(=O)(O)OP(=O)(O)OC[C@H]1O[C@@H](n2cc/c(=N/OCc3ccccc3)[nH]c2=O)[C@H](O)[C@@H]1O [Compound 22]
% activation, P2Y4 (hP2Y4R): <50% ^c | % activation, P2Y2 (hP2Y2R; percent of maximal activation by full agonist at 10 μM): <50% ^c

O=c1ccn([C@@H]2O[C@H](COP(=O)(O)OP(=O)(O)O)[C@@H](O)[C@H]2O)c(=O)[nH]1 [Compound 1, Uridine 5′-diphosphate]
Inhibition of fluorescent binding of 16 to 1321N1-P2Y6R cells ([2]; 10 μM): significant reduction of labeling | EC50 (P2Y6R; endogenous agonist): 0.3 µM

O=c1[nH]/c(=N\OCc2ccccc2)ccn1[C@@H]1O[C@H](COP(=O)(O)OP(=O)(O)O)[C@@H](O)[C@H]1O [Compound 6, N^4-benzyloxy-CDP]
P2Y6R selectivity vs. P2Y2R (P2Y6R): 82 fold | P2Y6R selectivity vs. P2Y4R (P2Y6R): 44 fold

S=C=Nc1cccc(NC(=S)NCCCCNC(=S)Nc2cccc(N=C=S)c2)c1 [MRS2578]
Inhibition of fluorescent labeling by 16 (micrographs) [1]: inhibit fluorescent labeling | Inhibition of fluorescent binding of 16 to 1321N1-P2Y6R cells ([2]; 1 μM): significant reduction of labeling
